Consider two molecules from ChEMBL document CHEMBL1124384, “Deaminoteicoplanin and its derivatives. Synthesis, antibacterial activity, and binding strength to Ac-D-Ala-D-Ala” (J Med Chem, 1989).

Series [1] relates to Staphylococcus aureus. Briefly: Minimal inhibitory concentration of compound against Staphylococcus aureus. Type of series: functional. Summed up: (§1)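 Broth MIC by 2-fold serial dilution in microtiter format, in Iso-sensitest broth, with a final inoculum of about 10⁴ cfu/mL. Plates were incubated 18–24 h at 37 °C. MIC was taken as the lowest concentration with no visible growth.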

Series [2] in a line: Association constant for compound at 31 degree C was determined. Format: ADME. Summed up:
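UV difference spectroscopy at 31 °C. Antibiotic at 25 μM in 10% methanol/0.02 M sodium citrate buffer, pH 5, sat in sample and reference cells (4-cm path). Ac-D-Ala-D-Ala was added from a 4 mM stock to the sample cell, with buffer added to the reference. The absorbance change was read at 282–285 nm. K_A came from Scatchard plots, with antibiotic concentration set by UV at 279 nm.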

A further series relates to Streptococcus pyogenes. Briefly: Minimal inhibitory concentration of compound against Streptococcus pyogenes C203. Format: functional. In a few lines: (§2)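 Streptococci were tested by 2-fold broth microdilution in Todd-Hewitt broth, with a final inoculum of about 10⁴ cfu/mL. After 18–24 h at 37 °C, MIC was read as the lowest concentration with no visible growth.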
Series [3] concerns Staphylococcus aureus. Briefly: Minimal inhibitory concentration of compound against Staphylococcus aureus Tour determined in iso-sensitest broth supplemented with 30% bovine serum and an inoculum of 10e4 cfu/mL.
A further series relates to Streptococcus pneumoniae. Briefly: Minimal inhibitory concentration of compound against Streptococcus pneumoniae UC41. Type of series: functional. Summed up: as §2
Series [4] concerns Staphylococcus epidermidis. Nature of the series: Minimal inhibitory concentration of compound against […] ATCC 12228. Type of series: functional.
The test system of another series is Enterococcus faecalis. Nature of the series: Minimal inhibitory concentration of compound against Streptococcus faecalis AACC7080. Type of series: functional. Summed up:
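For S. faecalis, 2-fold dilution MIC in a microtiter system using Iso-sensitest broth and a final inoculum of about 10⁴ cfu/mL. Incubation was 18–24 h at 37 °C. The endpoint was the lowest concentration without visible growth.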

The test system of series [5] is Staphylococcus aureus. Briefly: Minimal inhibitory concentration of compound against Staphylococcus aureus Tour in an inoculum of 10e6 cfu/mL. Type of series: functional. In a few lines: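 Twofold microtiter broth dilution in Iso-sensitest broth, with the inoculum raised to 10⁶ cfu/mL. After 18–24 h at 37 °C, MIC was read as the lowest concentration giving no visible growth.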

Series [6] relates to Staphylococcus aureus. Briefly: Minimal inhibitory concentration of compound against Staphylococcus aureus Tour. Type of series: functional. In a few lines: as §1

In brackets after ≈: the same amount, converted by molar mass.

Turning to `CCCCCCCCCC(=O)N[C@@H]1[C@H](Oc2c3cc4cc2Oc2ccc(cc2Cl)[C@@H](O[C@@H]2O[C@@H](CO)[C@@H](O)[C@H](O)[C@@H]2NC(C)=O)[C@@H]2NC(=O)[C@H](NC(=O)[C@@H]4NC(=O)[C@H]4NC(=O)[C@@H](Cc5ccc(c(Cl)c5)O3)NC(=O)Cc3ccc(O)c(c3)Oc3cc(O)cc4c3)c3ccc(O)c(c3)-c3c(O[C@H]4O[C@H](CO)[C@@H](O)[C@@H](O)[C@@H]4O)cc(O)cc3[C@@H](C(=O)O)NC2=O)O[C@@H](CO)[C@@H](O)[C@@H]1O`, the MIC in the series on Staphylococcus aureus [1] stood at 0.5 µg/mL (≈ 0.268 µM); in the series on Streptococcus pyogenes, 0.12 µg/mL (≈ 0.0644 µM); with Staphylococcus aureus [3] it was 8 µg/mL (≈ 4.29 µM); in the series on Streptococcus pneumoniae, 0.25 µg/mL (≈ 0.134 µM); in series [4] it was 0.12 µg/mL (≈ 0.0644 µM); in the series with Enterococcus faecalis it was 0.5 µg/mL (≈ 0.268 µM). Also, the minimal inhibitory concentration (MIC) in the series on Staphylococcus aureus [5] amounted to 2 µg/mL (≈ 1.07 µM). In [2], the KA turned out to be 130000 M⁻¹.
Turning to `N[C@H]1C(=O)N[C@@H]2Cc3ccc(c(Cl)c3)Oc3cc4cc(c3O)Oc3ccc(cc3Cl)[C@@H](O)[C@@H]3NC(=O)[C@H](NC(=O)[C@@H]4NC(=O)[C@@H](NC2=O)c2cc(O)cc(c2)Oc2cc1ccc2O)c1ccc(O)c(c1)-c1c(O)cc(O)cc1[C@@H](C(=O)O)NC3=O` [TEICOPLANIN AGLYCON], the KA in series [2] is 180000 M⁻¹. Besides, the minimum inhibitory concentration (MIC) against Streptococcus pyogenes turned out to be 0.12 µg/mL (≈ 0.1 µM); in the series on Staphylococcus aureus [3], 0.25 µg/mL (≈ 0.209 µM); against Streptococcus pneumoniae, 0.12 µg/mL (≈ 0.1 µM); in series [4], 0.016 µg/mL (≈ 0.0133 µM); with Enterococcus faecalis it was 0.12 µg/mL (≈ 0.1 µM); with Staphylococcus aureus [6] it was 0.06 µg/mL (≈ 0.05 µM). This molecule yielded an MIC against Staphylococcus aureus [5] of 0.12 µg/mL (≈ 0.1 µM).
